An excerpt weighted towards active compounds, which were near 2% of everything screened.
LMPTP block: blocks human LMPTP phosphatase | recombinant LMPTP-A, OMFP fluorogenic substrate, fluorescence intensity | P24666 | 360,000 tested, 0.22% active | inhibition, % at 20 µM;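 active = compounds that cut the enzyme signal by at least half of the control window in the single-dose screen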;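 also: plate controls were DMSO wells with enzyme plus substrate for no effect and substrate without enzyme for full effect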
Target sequence (P24666 whole entry, looked up): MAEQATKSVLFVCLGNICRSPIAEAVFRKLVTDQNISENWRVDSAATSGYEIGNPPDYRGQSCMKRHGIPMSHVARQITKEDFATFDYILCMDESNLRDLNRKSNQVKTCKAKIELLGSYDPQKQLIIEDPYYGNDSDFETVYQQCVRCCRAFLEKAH
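Test system: LMPTP-A phosphatase enzyme. Amount: LMPTP-A at 0.625 nM final in the reaction. Reagent: OMFP substrate, 400 µM final. Times: 50 min at room temperature. Signal: endpoint fluorescence intensity from OMFP dephosphorylation. Read-out basis: % inhibition. Benchmarks: no-enzyme and uninhibited controls.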
Scp-1 inhibitor: inhibitors of human Scp-1 phosphatase | inhibition, % at 20 µM | Q9GZU7 | 340,000 tested, 0.88% active | Recombinant Scp1, phosphopeptide, malachite green phosphate absorbance;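 active = inhibition above about 50% at 20 µM, limit read from the data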;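 also: plate controls were DMSO wells with enzyme for no effect and wells lacking enzyme for full effect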
Target sequence (Q9GZU7 76-261 limits assumed): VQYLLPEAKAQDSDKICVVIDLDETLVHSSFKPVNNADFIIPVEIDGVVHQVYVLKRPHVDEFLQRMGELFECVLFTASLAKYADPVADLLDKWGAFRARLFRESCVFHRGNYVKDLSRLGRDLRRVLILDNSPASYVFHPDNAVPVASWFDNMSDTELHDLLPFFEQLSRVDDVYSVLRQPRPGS
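System: truncated SCP-1 phosphatase (76-261aa); medium: Tris acetate buffer pH 5.5 with MgCl2 and Tween-20; incubation: 45 min room-temperature reaction, 5 min colour, 30 min stabiliser; compound: single 20 µM dose, 1% DMSO; reagent: Phosphorylated 17-residue peptide substrate; read-out: % inhibition at 20 µM; technique: colorimetric free-phosphate detection, absorbance 630 nm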
Rpn11 block: inhibitors of human proteasome Rpn11; 360,000 tested, 0.59% active; inhibition, % at 20 µM; human 26S proteasome, Ub4-pepOG fluorescence polarization; 20S core pre-blocked with epoxomicin; O00487; AID 588493;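 active = inhibition at 20 µM, scaled to each plate's controls, above about 33%, limit read from the data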
Target sequence (O00487 whole entry, looked up): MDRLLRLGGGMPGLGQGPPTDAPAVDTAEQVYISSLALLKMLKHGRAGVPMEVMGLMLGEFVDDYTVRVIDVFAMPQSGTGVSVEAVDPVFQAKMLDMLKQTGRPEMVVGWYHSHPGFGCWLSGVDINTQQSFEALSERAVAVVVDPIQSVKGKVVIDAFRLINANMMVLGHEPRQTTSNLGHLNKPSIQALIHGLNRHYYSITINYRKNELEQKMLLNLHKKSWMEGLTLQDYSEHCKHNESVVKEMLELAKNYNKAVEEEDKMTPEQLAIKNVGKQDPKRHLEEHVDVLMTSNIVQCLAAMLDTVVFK
DNMT1 inh: DNMT1 (human) enzyme inhibition; P26358; 360,000 tested, 0.83% active; inhibition (reported as % activation of signal), % at 10 µM; DNMT1 molecular beacon, Hinp1I cleavage, fluorescence; in the data active = inhibition above about 50%
STEP block: blocks human striatal-enriched tyrosine phosphatase | P54829 | 360,000 tested, 0.25% active | inhibition, % at 20 µM | recombinant STEP, OMFP fluorogenic substrate, fluorescence | AID 588621;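 active = inhibition at 20 µM, scaled per plate between control wells, above about 37%, limit read from the data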;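 also: 0% = DMSO with enzyme and substrate and 100% = substrate only without enzyme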
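Also added – OMFP at 25 µM · Test system – STEP tyrosine phosphatase · Technique – FITC-channel fluorescence of OMFP product · Schedule – 20 min at room temperature, dark · Evaluation – control-normalized % inhibition with plate pattern correction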
Scp-1 conf: Scp-1 (human) inhibition, single-dose confirmed; shares compounds with Scp-1 inhibitor; recombinant SCP-1 catalytic domain, phosphate release, malachite green absorbance; inhibition, % at 20 µM; 2,500 tested, 61% active;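 also: plate controls were DMSO with enzyme for no effect and buffer wells lacking enzyme for full effect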
MG interference: interferes with malachite green readout, flagging false Scp-1 hits; Colorimetric interference counterscreen, malachite green absorbance 630 nm; apparent inhibition (interference), % at 20 µM; 2,500 tested, under 10 active; shares compounds with Scp-1 inhibitor; AID 540313;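 also: compounds added after enzyme reaction finished so only phosphate colour detection is probed; plate controls were DMSO wells with completed Scp-1 reaction for no effect and substrate wells lacking enzyme for full effect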
Scp1 DSF: Scp-1 (human) binding by thermal shift. 1,500 tested, 25% active. shares compounds with Scp-1 inhibitor. Recombinant SCP1, Sypro Orange thermal shift Tm. AID 540329. thermal shift relative to vanadate control, % at 40 µM;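 active = substances whose mean melting-temperature shift, as a percentage of the reference inhibitor's shift, reaches about 5.3%, limit read from the data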;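 also: 0% = Tm of DMSO wells and 100% = Tm with sodium orthovanadate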
* hit, by the source's call; . = not tested or not shown.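 The calls were made as follows, unless noted: active = inhibition of at least 30% at 20 µM; inactive = the rest.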

SMILES | LMPTP block | Scp-1 inhibitor | Rpn11 block | DNMT1 inh | STEP block | Scp-1 conf | MG interference | others
COc1ccc(S(=O)(=O)N2CCCC2)cc1C(C)C | 0 | 53* | 0 | -1 | -1 | -10 | -14
CC(=O)NC(c1cccs1)c1cc([N+](=O)[O-])c2cccnc2c1O (stereo unspecified) | 12 | -10 | 40* | -12 | 3 | . | .
COc1ccc(NS(=O)(=O)c2cccc(C(=O)NNC(=O)c3cccn3C)c2)cc1 | 2 | 63* | -5 | 29 | -2 | 65* | -10 | Scp1 DSF=6.8*
CN(C)c1cccc(N=C2C=C(N3CCOCC3)CC(C)(C)C2)c1 | -2 | 99* | -3 | -3 | -3 | 79* | -18 | Scp1 DSF=-10
COc1ccc(CC(=O)Nc2ncc([N+](=O)[O-])s2)cc1OC | 24 | 71* | 18 | 2 | 9 | 66* | -16 | Scp1 DSF=12*
CC1=CC(C)[C@@H]2COC(c3ccc(O)cc3)[C@H]1C2C (stereo partly specified) | 1 | -7 | 7 | -16 | 1 | . | .
CSc1nnc(-c2cc[n+](C)cc2)n1CCO | -5 | 66* | -1 | 7 | -4 | 10 | -8
COc1ccc(S(=O)(=O)N2CCN(C(=O)c3ccc([N+](=O)[O-])o3)CC2)cc1 | 1 | 51* | -4 | 8 | 6 | 42* | -15 | Scp1 DSF=4
C[C@H](NC(=O)c1ncn2c1C(=O)NC[C@H]2C)C(=O)OC(C)(C)C | -1 | . | -6 | 6 | -4 | . | .
Cc1c(F)cccc1NC(=O)CCC(=O)O | 0 | -2 | -4 | 3 | -1 | . | .
CC(=O)c1c2c3c(cccc3n(C)c1=O)C(=O)c1ccccc1-2 | . | 34 | . | . | . | . | .
COC(=O)c1cc(O)cc(OC)c1C(=O)c1c(O)cc(C)cc1O | 1 | 58* | -7 | -2 | -2 | 31* | -18 | Scp1 DSF=1
CCN1C(=O)[C@H]2[C@H]3CN=C(SCC4CC4)N3[C@@](Cc3ccccc3)(C(=O)OC)[C@H]2C1=O | 2 | 82* | -4 | 4 | -3 | 96* | -6 | Scp1 DSF=-12
COc1ccc(C(=O)Nc2ccccc2C(=O)Nc2cc(C)ccn2)cc1 | 1 | 7 | 2 | -9 | 10 | . | .
CC(=O)c1ccccc1NS(=O)(=O)c1cccc2nsnc12 | 68* | 80* | -13 | 51* | 97* | 51* | -23 | Scp1 DSF=-6
Cn1nnnc1Sc1ncnc2scc(-c3ccccc3C(F)(F)F)c12 | -1 | 55* | 7 | 8 | -1 | -16 | -28
CCCCCC(=O)OCc1ccc(C2=CC(=O)CC(C)(C)C2=O)cc1 | 2 | . | 2 | -77 | 3 | . | .
CCN(CCNC(=O)C1CC(=O)N(CCc2ccccc2)C1)c1ccccc1 (stereo unspecified) | -1 | -2 | 0 | -1 | -1 | 0 | -10
Cn1cnc(C(=O)N2CCN(c3ccccc3)CC2)c1C(=O)N1CCN(c2ccccc2)CC1 | -2 | 96* | -8 | 8 | -1 | 84* | -16 | Scp1 DSF=-12
CCOc1ccc(C2OCCC(C)O2)cc1OC (stereo unspecified) | 0 | 6 | -2 | -4 | -2 | . | .
C[C@@H](NC(=O)Cn1ccc(N)nc1=O)c1cccc2ccccc12 | -2 | -2 | 0 | 1 | -2 | -24 | -25
O=C(CN1CCCC1)Nc1c(C(=O)C2CC2)oc2ccccc12 | -1 | -10 | -4 | 0 | -2 | . | .
Cn1c(CCN2CCOCC2)nc2cc(NC(=O)COc3ccc([N+](=O)[O-])cc3)ccc21 | 1 | -5 | 1 | 2 | 5 | . | .
O=C(O)Cc1sc(N/N=C\c2ccccc2)nc1-c1ccccc1 | 2 | 54* | 32 | 90* | -1 | 75* | -8 | Scp1 DSF=18*
Cc1ccc(CC(=O)N/N=C/c2ccc(OC(=O)c3ccc([N+](=O)[O-])cc3)cc2)cc1 | 15 | 61* | -10 | 41 | 3 | 42* | -7 | Scp1 DSF=-4
SMILES | LMPTP block | Scp-1 inhibitor | Rpn11 block | DNMT1 inh | STEP block | Scp-1 conf | MG interference | others
COc1cc2cnc(-c3ccccc3)c(-c3cc(OC)c(OC)c(OC)c3)c2cc1OC | 0 | 61* | -1 | 3 | -1 | 37* | 0 | Scp1 DSF=-8
Cc1[nH]n(-c2ccccc2)c(=O)c1N=Nc1cccc([N+](=O)[O-])c1 | 3 | 10 | -8 | -6 | 1 | . | .
Brc1ccc(CSc2ncn[nH]2)cc1 | 0 | 51* | -12 | 0 | 6 | 12 | -3
CC(C)N1C(=O)NC2NC(=O)N(C(C)C)C21 (stereo unspecified) | -1 | . | 4 | 5 | -1 | . | .
Cc1c(/C(O)=C2/C(=O)C(=O)N(CCN3CCOCC3)C2c2ccco2)cnn1-c1ccccc1 (stereo unspecified) | 1 | -4 | 10 | 0 | 1 | -13 | -7
COCCNC(=O)C1(C)CCN(C(=O)COc2ccc(Cl)cc2Cl)C1 (stereo unspecified) | -1 | . | -1 | -1 | 2 | . | .
CN(C)c1ccc(/C=C2\C(=N)N3N=C(CC(=O)N4CCCC4)SC3=NC2=O)cc1Br | 0 | 58* | 8 | 5 | -1 | -1 | -9
CCC(C)C1Nc2ccc(C(=O)NCc3ccc4c(c3)OCO4)cc2NC1=O (stereo unspecified) | 0 | -6 | 2 | 0 | 0 | -4 | -5
O=C(CSc1nnc(-c2ccncc2)n1-c1ccccc1)N1CCN(c2ccc(Cl)cc2)CC1 | -2 | 98* | 0 | 0 | -1 | 5 | -11
Cc1ccc(S(=O)(=O)CCC(=O)NC2CCCCC2)cc1 | 0 | -4 | 4 | 3 | -4 | . | .
O=C1NCCN1CCNS(=O)(=O)c1ccc2ccccc2c1 | -2 | -8 | -5 | -1 | -1 | -1 | -2
O=C(Nc1ccc(C(=O)N2CCCCC2)cc1)C1CC1 | -1 | -8 | 7 | 3 | -3 | . | .
CCC1=NN2C(=N)/C(=C\c3cccn3-c3ccc(Cl)cc3)C(=O)N=C2S1 | 3 | -3 | 22 | 4 | -1 | . | .
Cc1sc(NC(=O)Cn2nc(C(F)(F)F)cc2C)c(C(=O)OC(C)C)c1C | 3 | 63* | -2 | -1 | 1 | -18 | -17
CC(=O)c1ccc(N/C=C\C(=O)c2ccc(C)cc2)cc1 | 1 | -7 | 0 | 10 | 3 | . | .
Cc1cccc(C(=O)N2CCCC(N3CCN(Cc4ccc5c(c4)OCO5)CC3)C2)n1 (stereo unspecified) | -1 | 1 | -1 | 3 | 0 | . | .

Bioassay records as filed in PubChem.
